The values that follow come from ChEMBL document CHEMBL1212904, “Discovery of pyrrole-indoline-2-ones as Aurora kinase inhibitors with a different inhibition profile” (J Med Chem, 2010).

One assay has as its system HT-29. As to the kind of experiment: Antiproliferative activity against human HT-29 cells after 72 hrs by cell titer 96 assay. The conditions noted are these: HT-29, 72 h. It counts as functional, cell-based.
In assay [1] the target is Platelet-derived growth factor receptor beta (Homo sapiens, UniProt P09619). The experiment in a line: Inhibition of PDGFRbeta at 1 uM by radiometric method.
In assay [2] the test system is HCT-116. The experiment in a line: Antiproliferative activity against human HCT116 cells after 72 hrs by cell titer 96 assay. The format is functional, cell-based. The conditions noted are these: HCT-116, 72 h.
Assay [3] addresses Mitogen-activated protein kinase kinase kinase kinase 5 (Homo sapiens) (UniProt Q9Y4K4). As to the kind of experiment: Inhibition of MAP4K5 at 1 uM by KINOMEscan binding assay.
Assay [4] deals with Epithelial discoidin domain-containing receptor 1 (Homo sapiens) (UniProt Q08345). The experiment in a line: Inhibition of DDR1 at 1 uM by KINOMEscan binding assay.
Assay [5] addresses Tyrosine-protein kinase ABL1 (Homo sapiens) (UniProt P00519). The experiment in a line: Inhibition of ABL1 at 1 uM by radiometric method.
The target of assay [6] is High affinity nerve growth factor receptor (Homo sapiens) (UniProt P04629). As to the kind of experiment: Inhibition of TRK at 1 uM by KINOMEscan binding assay.
In assay [7] the target is Mitogen-activated protein kinase 14 (Homo sapiens) (UniProt Q16539). As to the kind of experiment: Inhibition of MAPK14 at 1 uM by radiometric method.
Assay [8] concerns the target Macrophage colony-stimulating factor 1 receptor (Homo sapiens, UniProt P07333). The following applies: 1 uM.
Assay [9] deals with RAF proto-oncogene serine/threonine-protein kinase (Homo sapiens) (UniProt P04049). The experiment in a line: Inhibition of c-Raf at 1 uM by radiometric method.
Assay [10] has as its target Rhodopsin kinase GRK7 (Homo sapiens) (UniProt Q8WTQ7). As to the kind of experiment: Inhibition of GRK7 at 1 uM by KINOMEscan binding assay.
For assay [11], the target named is Mitogen-activated protein kinase kinase kinase kinase 3 (Homo sapiens) (UniProt Q8IVH8). The experiment in a line: Inhibition of MAP4K3 at 1 uM by KINOMEscan binding assay.
The target of assay [12] is Receptor-type tyrosine-protein kinase FLT3 (Homo sapiens) (UniProt P36888). As to the kind of experiment: Inhibition of FLT3 at 1 uM by radiometric method.
Assay [13] addresses Phosphatidylinositol 5-phosphate 4-kinase type-2 gamma (Homo sapiens) (UniProt Q8TBX8). As to the kind of experiment: Inhibition of PIP5K2C at 1 uM by KINOMEscan binding assay.
In assay [14] the target is Tyrosine-protein kinase Mer (Homo sapiens) (UniProt Q12866). As to the kind of experiment: Inhibition of MERTK at 1 uM by KINOMEscan binding assay.
Assay [15] has as its target Mast/stem cell growth factor receptor Kit (Homo sapiens, UniProt P10721). As to the kind of experiment: Inhibition of c-Kit at 1 uM by radiometric method.
Assay [16] relates to HCT-116. The experiment in a line: Antiproliferative activity against human HCT116 cells after 72 hrs by [3H]thymidine incorporation assay. The format is functional, cell-based.
Assay [17] has as its target Fibroblast growth factor receptor 1 (Homo sapiens) (UniProt P11362). As to the kind of experiment: Inhibition of FGFR1 at 1 uM by radiometric method.
In a further assay the target is T1, Aurora kinase A (Homo sapiens, UniProt O14965).
T1 sequence (O14965 whole entry): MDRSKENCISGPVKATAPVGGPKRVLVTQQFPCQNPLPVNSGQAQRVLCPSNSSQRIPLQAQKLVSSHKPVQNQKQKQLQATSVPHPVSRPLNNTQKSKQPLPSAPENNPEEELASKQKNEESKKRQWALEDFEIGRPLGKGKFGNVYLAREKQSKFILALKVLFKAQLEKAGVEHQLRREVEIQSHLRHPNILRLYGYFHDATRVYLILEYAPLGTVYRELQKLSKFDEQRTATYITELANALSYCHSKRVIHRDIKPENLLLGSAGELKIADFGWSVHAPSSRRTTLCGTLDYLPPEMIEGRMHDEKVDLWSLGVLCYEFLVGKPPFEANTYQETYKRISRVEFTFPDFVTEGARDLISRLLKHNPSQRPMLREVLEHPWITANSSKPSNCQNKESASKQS
As to the kind of experiment: Inhibition of recombinant aurora A.

For assay [18], the system named is HCT-116. As to the kind of experiment: Cell cycle arrest in human HCT116 cells assessed as increase of multinucleated octoploid 8 N DNA at 4 uM after 24 hrs by flow cytometry. It counts as functional, cell-based. The essentials: (§1)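 HCT-116 cells exposed to 4 μM for 24 h, then trypsinized, PBS-washed, fixed in ice-cold 70% ethanol at -20 °C overnight. Cells were washed twice in PBS and stained 30 min in PBS with 2 μg/mL RNase A and 5 μg/mL propidium iodide. DNA content was read by flow cytometry to score 4 N and ≥8 N populations.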

Assay [19] deals with Vascular endothelial growth factor receptor 2 (Homo sapiens, UniProt P35968). The experiment in a line: Inhibition of VEGFR2 by radiometric method.
The target in a further assay is Aurora kinase B (Homo sapiens, UniProt Q96GD4). The experiment in a line: Inhibition of recombinant aurora B.
Another assay has as its system HeLa. The experiment in a line: Antiproliferative activity against human HeLa cells after 72 hrs by cell titer 96 assay. The format is functional, cell-based.
Assay [20] concerns the target Receptor-type tyrosine-protein kinase FLT3 (Homo sapiens, UniProt P36888). The experiment in a line: Inhibition of FLT3 by radiometric method.
Assay [21] has as its system HCT-116. The experiment in a line: Cell cycle arrest in human HCT116 cells assessed as increase of tetraploid 4N DNA at 4 uM after 24 hrs by flow cytometry. It counts as functional, cell-based. The essentials: as §1

The source made the active and inactive calls. No cut-off for these calls is given here.

Sequence of Mitogen-activated protein kinase kinase kinase kinase 3 (Homo sapiens) (Q8IVH8 whole entry): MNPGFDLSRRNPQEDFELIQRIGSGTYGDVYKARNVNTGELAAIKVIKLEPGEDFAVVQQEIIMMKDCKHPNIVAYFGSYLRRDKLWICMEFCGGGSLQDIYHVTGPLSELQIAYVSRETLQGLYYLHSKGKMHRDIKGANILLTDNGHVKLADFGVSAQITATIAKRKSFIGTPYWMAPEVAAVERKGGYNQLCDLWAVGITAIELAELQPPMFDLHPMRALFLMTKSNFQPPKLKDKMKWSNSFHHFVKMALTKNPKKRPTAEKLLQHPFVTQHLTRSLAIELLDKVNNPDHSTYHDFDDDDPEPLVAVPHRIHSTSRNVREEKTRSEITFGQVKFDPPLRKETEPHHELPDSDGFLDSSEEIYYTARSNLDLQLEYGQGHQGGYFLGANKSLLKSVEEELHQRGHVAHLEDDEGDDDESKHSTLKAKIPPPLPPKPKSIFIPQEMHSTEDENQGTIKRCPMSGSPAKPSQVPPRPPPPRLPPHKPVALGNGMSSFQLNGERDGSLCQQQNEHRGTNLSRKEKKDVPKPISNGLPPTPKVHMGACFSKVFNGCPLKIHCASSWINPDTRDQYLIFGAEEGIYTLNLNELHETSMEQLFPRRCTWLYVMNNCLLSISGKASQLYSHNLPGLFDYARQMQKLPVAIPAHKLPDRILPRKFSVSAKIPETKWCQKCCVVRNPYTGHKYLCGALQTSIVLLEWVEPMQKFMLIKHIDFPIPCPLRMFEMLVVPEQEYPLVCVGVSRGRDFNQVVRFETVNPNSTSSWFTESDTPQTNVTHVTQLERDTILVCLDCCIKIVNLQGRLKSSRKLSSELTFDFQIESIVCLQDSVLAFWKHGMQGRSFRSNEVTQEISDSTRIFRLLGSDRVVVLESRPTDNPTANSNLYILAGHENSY
Sequence of High affinity nerve growth factor receptor (Homo sapiens) (P04629 33-796 limits assumed): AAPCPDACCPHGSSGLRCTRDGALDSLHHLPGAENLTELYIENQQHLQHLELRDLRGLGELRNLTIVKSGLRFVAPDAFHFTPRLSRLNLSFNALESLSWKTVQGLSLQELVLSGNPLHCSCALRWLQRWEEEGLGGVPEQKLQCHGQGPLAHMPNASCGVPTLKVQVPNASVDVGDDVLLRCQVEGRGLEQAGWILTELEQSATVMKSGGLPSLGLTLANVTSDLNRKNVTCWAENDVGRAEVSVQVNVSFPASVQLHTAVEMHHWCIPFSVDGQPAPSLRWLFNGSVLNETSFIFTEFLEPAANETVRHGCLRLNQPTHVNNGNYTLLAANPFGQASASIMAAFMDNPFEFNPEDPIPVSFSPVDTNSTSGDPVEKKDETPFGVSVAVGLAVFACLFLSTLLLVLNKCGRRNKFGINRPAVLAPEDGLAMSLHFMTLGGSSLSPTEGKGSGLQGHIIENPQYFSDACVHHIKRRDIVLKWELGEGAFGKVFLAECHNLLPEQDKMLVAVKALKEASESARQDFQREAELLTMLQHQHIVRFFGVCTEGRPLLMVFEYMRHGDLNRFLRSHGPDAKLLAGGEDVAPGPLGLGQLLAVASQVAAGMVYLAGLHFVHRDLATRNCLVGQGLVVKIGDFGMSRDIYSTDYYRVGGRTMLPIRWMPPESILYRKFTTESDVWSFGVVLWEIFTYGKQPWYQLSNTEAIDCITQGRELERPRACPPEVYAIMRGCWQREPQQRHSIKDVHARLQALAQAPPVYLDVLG
Sequence of Epithelial discoidin domain-containing receptor 1 (Homo sapiens) (Q08345 whole entry, the tested form may be a part): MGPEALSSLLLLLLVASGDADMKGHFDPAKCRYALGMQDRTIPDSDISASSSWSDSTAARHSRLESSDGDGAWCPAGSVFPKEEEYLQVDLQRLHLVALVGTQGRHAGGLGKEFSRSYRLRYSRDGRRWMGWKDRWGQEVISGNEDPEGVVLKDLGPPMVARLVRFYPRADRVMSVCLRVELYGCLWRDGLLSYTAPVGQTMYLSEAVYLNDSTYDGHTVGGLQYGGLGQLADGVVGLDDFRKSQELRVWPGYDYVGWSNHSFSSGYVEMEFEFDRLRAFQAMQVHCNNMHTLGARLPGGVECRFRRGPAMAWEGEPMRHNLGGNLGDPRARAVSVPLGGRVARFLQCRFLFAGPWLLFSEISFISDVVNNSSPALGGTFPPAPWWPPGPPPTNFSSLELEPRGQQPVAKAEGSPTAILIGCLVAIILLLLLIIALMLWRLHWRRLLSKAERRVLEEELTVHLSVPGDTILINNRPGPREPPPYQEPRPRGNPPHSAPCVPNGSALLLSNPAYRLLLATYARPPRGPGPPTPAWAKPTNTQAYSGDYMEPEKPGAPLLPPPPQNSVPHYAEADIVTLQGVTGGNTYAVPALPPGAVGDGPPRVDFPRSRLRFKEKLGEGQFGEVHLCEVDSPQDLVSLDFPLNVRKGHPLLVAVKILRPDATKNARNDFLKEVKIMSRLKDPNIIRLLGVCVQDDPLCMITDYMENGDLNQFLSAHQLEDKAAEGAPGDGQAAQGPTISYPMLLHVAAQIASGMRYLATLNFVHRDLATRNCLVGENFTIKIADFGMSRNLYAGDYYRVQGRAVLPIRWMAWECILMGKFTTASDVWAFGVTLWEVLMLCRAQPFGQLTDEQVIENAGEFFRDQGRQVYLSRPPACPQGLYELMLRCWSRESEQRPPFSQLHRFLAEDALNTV
Sequence of RAF proto-oncogene serine/threonine-protein kinase (Homo sapiens) (P04049 whole entry): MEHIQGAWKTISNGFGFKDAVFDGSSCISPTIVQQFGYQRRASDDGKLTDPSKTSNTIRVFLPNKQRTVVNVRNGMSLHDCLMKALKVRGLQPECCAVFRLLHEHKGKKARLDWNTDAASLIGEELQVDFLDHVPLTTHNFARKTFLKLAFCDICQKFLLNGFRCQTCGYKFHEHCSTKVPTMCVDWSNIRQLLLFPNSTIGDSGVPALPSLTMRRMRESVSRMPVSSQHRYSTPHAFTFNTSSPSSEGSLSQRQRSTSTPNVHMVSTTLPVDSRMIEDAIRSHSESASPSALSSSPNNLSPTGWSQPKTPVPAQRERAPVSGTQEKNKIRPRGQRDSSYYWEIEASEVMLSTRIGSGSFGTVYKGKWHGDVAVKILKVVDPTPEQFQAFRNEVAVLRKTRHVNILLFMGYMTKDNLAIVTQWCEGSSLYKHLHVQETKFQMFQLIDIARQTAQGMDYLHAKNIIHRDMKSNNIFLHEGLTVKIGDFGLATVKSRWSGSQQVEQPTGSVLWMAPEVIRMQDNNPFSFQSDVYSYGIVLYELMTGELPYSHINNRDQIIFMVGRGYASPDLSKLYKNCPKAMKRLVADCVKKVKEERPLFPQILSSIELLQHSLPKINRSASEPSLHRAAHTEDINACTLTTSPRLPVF
Sequence of Receptor-type tyrosine-protein kinase FLT3 (Homo sapiens) (P36888 whole entry): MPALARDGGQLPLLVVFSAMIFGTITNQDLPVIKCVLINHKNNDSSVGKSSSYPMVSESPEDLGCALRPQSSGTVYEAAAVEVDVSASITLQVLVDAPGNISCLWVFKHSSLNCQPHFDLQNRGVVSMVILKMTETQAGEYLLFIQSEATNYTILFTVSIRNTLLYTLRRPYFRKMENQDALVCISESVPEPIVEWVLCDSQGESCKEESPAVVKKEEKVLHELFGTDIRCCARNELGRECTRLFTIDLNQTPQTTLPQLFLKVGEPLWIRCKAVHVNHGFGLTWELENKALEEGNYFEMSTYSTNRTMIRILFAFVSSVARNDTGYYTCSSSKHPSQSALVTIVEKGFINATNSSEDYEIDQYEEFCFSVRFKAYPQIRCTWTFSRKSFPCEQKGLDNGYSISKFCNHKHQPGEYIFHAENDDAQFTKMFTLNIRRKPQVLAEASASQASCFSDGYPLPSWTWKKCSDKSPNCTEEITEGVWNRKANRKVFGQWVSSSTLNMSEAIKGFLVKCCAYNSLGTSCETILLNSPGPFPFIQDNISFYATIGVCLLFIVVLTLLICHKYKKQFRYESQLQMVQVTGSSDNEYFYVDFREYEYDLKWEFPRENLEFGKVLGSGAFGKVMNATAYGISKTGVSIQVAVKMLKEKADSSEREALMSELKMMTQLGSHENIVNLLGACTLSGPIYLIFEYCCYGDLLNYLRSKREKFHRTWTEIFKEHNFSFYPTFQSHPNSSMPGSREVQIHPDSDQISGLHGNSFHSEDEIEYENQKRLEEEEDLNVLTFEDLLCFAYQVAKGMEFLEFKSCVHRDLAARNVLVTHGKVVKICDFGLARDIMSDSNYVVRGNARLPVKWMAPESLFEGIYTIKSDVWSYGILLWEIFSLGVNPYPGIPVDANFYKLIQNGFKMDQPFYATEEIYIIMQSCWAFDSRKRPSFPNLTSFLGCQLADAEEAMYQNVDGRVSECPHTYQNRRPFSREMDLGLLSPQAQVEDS
Sequence of Phosphatidylinositol 5-phosphate 4-kinase type-2 gamma (Homo sapiens) (Q8TBX8 whole entry): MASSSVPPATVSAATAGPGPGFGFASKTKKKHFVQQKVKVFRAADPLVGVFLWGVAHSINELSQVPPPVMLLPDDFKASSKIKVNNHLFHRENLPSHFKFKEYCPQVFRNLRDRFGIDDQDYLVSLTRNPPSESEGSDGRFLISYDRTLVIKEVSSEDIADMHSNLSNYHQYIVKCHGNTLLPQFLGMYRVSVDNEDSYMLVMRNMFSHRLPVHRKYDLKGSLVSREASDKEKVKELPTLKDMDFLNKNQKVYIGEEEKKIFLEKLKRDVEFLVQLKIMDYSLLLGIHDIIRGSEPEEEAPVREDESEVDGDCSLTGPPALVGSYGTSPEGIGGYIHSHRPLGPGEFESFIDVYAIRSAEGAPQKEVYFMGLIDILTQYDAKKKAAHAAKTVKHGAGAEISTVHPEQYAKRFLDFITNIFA
Sequence of Mitogen-activated protein kinase 14 (Homo sapiens) (Q16539 whole entry): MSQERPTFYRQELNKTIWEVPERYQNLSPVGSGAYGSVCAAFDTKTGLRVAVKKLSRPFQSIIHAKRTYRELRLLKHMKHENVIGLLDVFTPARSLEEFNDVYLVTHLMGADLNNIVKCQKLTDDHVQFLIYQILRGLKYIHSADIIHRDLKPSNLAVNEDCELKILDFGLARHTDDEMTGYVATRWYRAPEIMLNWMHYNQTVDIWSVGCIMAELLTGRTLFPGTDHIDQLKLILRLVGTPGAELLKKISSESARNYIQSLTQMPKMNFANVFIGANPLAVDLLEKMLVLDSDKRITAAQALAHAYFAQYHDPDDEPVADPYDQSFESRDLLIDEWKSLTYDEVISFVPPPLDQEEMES
Sequence of Receptor-type tyrosine-protein kinase FLT3 (P36888 whole entry): as the sequence (P36888 whole entry) above

What is called IC50 is the concentration at which inhibition is half-maximal. As usually defined, the inhibition is the relative decrease from the control value, in per cent. On to `CCOC(=O)CCc1c(/C=C2\C(=O)Nc3ccc(NS(=O)(=O)c4ccccc4)cc32)[nH]c2c1C(=O)CCC2`, for which the IC50 in the assay on HT-29 was 3.23 µM; in the assay with HCT-116 [2] it was 3.74 µM; with HCT-116 [16], 1.02 µM. The inhibition in [1] is 47%; in assay [5] it was 31%; in assay [7], 4%; in assay [8] it was 34%; in assay [9] it was -8%; in assay [12], 97%. The inhibition in [15] is 41%; in assay [17], 77%. The residual activity in [3], in assay [4], in assay [6], in assay [10], in [11] and in assay [13] was < 10% throughout. The residual activity in [14] was < 10%.

For the compound `CN(C)CCCc1c(/C=C2\C(=O)Nc3ccc(NS(=O)(=O)c4ccccc4)cc32)[nH]c2c1C(=O)CCC2`, the concentration for half-maximal inhibition (IC50) at Aurora kinase A is 2.19 µM; in the assay on HT-29, 2.97 µM; in [19], < 1 µM; in the assay with HCT-116 [2], 3.69 µM; on Aurora kinase B, 0.235 µM; with HeLa, 7.8 µM. The concentration for half-maximal inhibition (IC50) in assay [20] is < 1 µM. Besides, the outcome with HCT-116 [18] and with HCT-116 [21] was Active. Besides, the inhibition was 70% in assay [1]; 11% in [7]; 56% in [8]; -7% in assay [9]; 95% in [12]; 65% in assay [15]. For the same compound, the inhibition in assay [17] stood at 41%. Besides, the residual activity in assay [3], in assay [4], in [6], in [10], in assay [11] and in [13] was < 10% in each case. Further, in assay [14], the residual activity is < 10%.
